This excerpt belongs to a sample that is enriched for hits.
TLR4-MyD88 BLA – inhibitors of human TLR4-MyD88 binding; 0.18% of 200,000 active; HeLa CL3-4 TLR4/MyD88 BLA complementation, FRET ratio; O00206+Q99836; inhibition, % at 8.4 µM; in the data active = inhibition above about 25%;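 also: 0% = vehicle and 100% = reference inhibitor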
UPR XBP1 act – activators of adaptive arm of unfolded protein response (XBP1); CHO-XBP1 luciferase reporter, IRE1-XBP1 UPR activation, luminescence; percent of tunicamycin response, DMSO as zero; activation, % at 20 µM; 0.33% of 330,000 active;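 active = versus positive control, 20 µM dose yields 30% or more activation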;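 also: 100% = tunicamycin at 10 µg/mL and 0% = DMSO only wells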
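Assay system: CHO-XBP1 luciferase reporter cells; Schedule: 6 h treatment, 37 °C; Detection: glow luminescence from Steady-Glo reagent; Benchmarks: high control tunicamycin 10 µg/mL final, low control DMSO vehicle only.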
UPR CHOP act – apoptotic UPR (CHOP) activation | 0.34% of 330,000 active | activation, % at 10 µM | CHO-CHOP luciferase reporter, luminescence; percent of tunicamycin response over DMSO baseline;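 active = at 10 µM dose, activation of 40% or more, normalized to positive control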;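 also: 100% = tunicamycin at 10 µg/mL and 0% = DMSO alone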
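Dosing – one dose, 10 µM in 0.5% DMSO · System – CHO-CHOP cells, stable luciferase reporter of PERK-eIF2a-CHOP signalling · Input – 500 cells/well · Control set – tunicamycin 10 µg/mL final as positive, DMSO-only wells as negative · Timing – 6 h compound treatment, 37 °C · Measure – % activation vs tunicamycin · Technique – luminescence read with Steady-Glo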
CHOP inhibitor – inhibitors of CHOP induction in ER stress response; 3.8% of 220,000 active; CHO-K1 CHOP-promoter luciferase, tunicamycin-induced, 15-18 h; AID 2732; inhibition, % at 10 µM;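 active = compounds that reduced the stress-induced luciferase reporter signal by more than about 70% of percent inhibition, limit read from the data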;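 also: 0% = tunicamycin plus vehicle and 100% = wells without tunicamycin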
NOD2 RIPK2 PPI – inhibitors of human NOD2-RIPK2 interaction; 0.38% of 360,000 active; O43353; inhibition, % at 4.98 µM; AID 624267; CHO BLA complementation NOD2-RIPK2, CCF4 ratio; in the data active = inhibition above about 21%;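 also: 0% = vehicle only and 100% = reference blocker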
TLR9-MyD88 block – TLR9-MyD88 interaction inhibition; Q9NR96+Q99836; CHO BLA complementation TLR9-MyD88, CCF4 FRET ratio; inhibition, % at 4.98 µM; 0.21% of 340,000 active;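 active = inhibition above the mean over all tested compounds plus 3 SD, cut at about 21% in these data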;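 also: 0% = DMSO only wells and 100% = clavulanate BLA inhibitor control wells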
UPR XBP1 confirm – confirmation of adaptive unfolded protein response (XBP1) activators; shares compounds with UPR XBP1 act; CHO-XBP1 IRE1-XBP1 luciferase reporter, luminescence; activation, % at 20 µM; 63% of 1,000 active; AID 485299;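 active = reporter signal at least 30% of the positive control's activation in two or more of four replicate wells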;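 also: plate controls were DMSO negative control for no effect and tunicamycin 10 µg/mL positive control for full effect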
* = called active by the depositor; . = no result given; ! = not active in a repeat.

SMILES | TLR4-MyD88 BLA | UPR XBP1 act | UPR CHOP act | CHOP inhibitor | NOD2 RIPK2 PPI | TLR9-MyD88 block | UPR XBP1 confirm
CCN1C(=O)/C(=C2/Sc3ccc(OC)cc3N2C)SC1=Nc1cccc(O)c1 | -1 | 70* | 18 | 35 | -5 | -12 | 18
CCOc1ccccc1NC(=O)Cn1cnc2c(cnn2-c2ccc(C)c(C)c2)c1=O | 4 | 11 | 2 | 23 | -3 | 6 | .
COc1cccc(/C=C2\N=C(SC)SC2=O)c1OC | -3 | 2 | -2 | 64 | -5 | -3 | .
CCc1cc2cc3c(cc2nc1SCC(=O)Nc1nccs1)OCO3 | 12 | 57* | 8 | 44 | 6 | 4 | 14
CC1(c2nnnn2-c2ccc3c(c2)OCCO3)CCC(=O)N1CC(F)(F)F (configuration not stated) | . | . | . | . | 4 | . | .
Brc1ccc2[nH]c3c(c2c1)CCC3 | . | 1 | 1 | 0 | -2 | -4 | .
O=C(Nc1nc(-c2cccnc2)cs1)c1cccc([N+](=O)[O-])c1 | 5 | 31* | 7 | 88* | -2 | 2 | 11
CCCCCCCCCCOC(=O)Cn1c(COc2cccc(C)c2)[n+](C)c2ccccc21 | . | 34* | 5 | . | -5 | 2 | 17
Cc1ccc(OCc2nnc(SCC(=O)Nc3nccs3)n2-c2ccccc2)cc1C | -5 | 35* | 9 | 75* | 7 | -1 | 15
CN(C)S(=O)(=O)c1ccc(N2CCCC2)c(C(=O)Nc2nccs2)c1 | . | 60* | 6 | . | -3 | -3 | 69*
CN(C)CCOc1ccc(-c2c(-c3ccccc3)sc3ccccc23)cc1 | . | 60* | 4 | . | 4 | -1 | 55*
C[C@H]1CN([C@@H](C)CO)C(=O)CCCn2cc(nn2)CO[C@@H]1CN(C)C(=O)Nc1ccc(F)cc1 | . | . | . | . | -1 | 1 | .
CCOc1ccc(N2C(=O)CC(Sc3nc4ccc(OCC)cc4s3)C2=O)cc1 (configuration not stated) | -8 | -14 | 17 | . | 2 | -6 | .
O=C(CSc1nnc(-c2cccs2)n1-c1ccccc1)c1ccc2c(c1)OCCO2 | . | 61* | 15 | . | 2 | 7 | 22
O=C(Nc1ccc(Cl)cc1)N[C@H]1CC[C@H](CCn2cc(-c3ccccc3F)nn2)O[C@@H]1CO | . | . | . | . | -8 | . | .
COc1cccc(N2CCN(C(=O)c3ccc(Cl)c(S(=O)(=O)N4CCCCCC4)c3)CC2)c1 | . | . | . | . | 2 | 6 | .
COc1ccc(/C=C2\SC(=S)N(CCCCCC(=O)Nc3cc(C)on3)C2=O)cc1OC | . | 5 | 1 | . | -3 | 0 | .
COc1ccc(Cn2c(-c3ccccc3C)nc3c(c(=O)c4ccccc4n3C)c2=O)cc1 | . | 41* | 8 | . | -1 | 5 | 2
CCN(CC)S(=O)(=O)c1ccc(C)c(NC(=S)N2CCN(c3ccccn3)CC2)c1 | . | -6 | -1 | . | 1 | 0 | .
CSc1ccc(C(O)c2ncc(-c3cccc(F)c3)[nH]2)cc1 (configuration not stated) | . | . | . | . | 0 | . | .
N=c1c2c(n(Cc3ccc(F)cc3)c3c1CCC3)CCC2 | 23 | 149* | -2 | 4 | 0 | -2 | 1
Cc1cc(C(=O)CSc2nnc(-c3ccccc3)n2Cc2ccc3c(c2)OCO3)c(C)n1C | -2 | -1 | -2 | 8 | -3 | 4 | .
Cc1cnc(Nc2nc3ccccc3o2)nc1C(=O)Nc1cccc(C(F)(F)F)c1 | 10 | 45* | 3 | 91* | 2 | -4 | 9
CC1CCC(C(C)C)C(OC(=O)Cn2c(-c3ccc(Br)cc3)[n+](C)c3ccccc32)C1 (configuration not stated) | -4 | 109* | 19 | 90*! | -14 | 4 | 108*
O=C(Oc1ccc(Cl)c2cccnc12)c1cccc([N+](=O)[O-])c1 | -1 | 8 | 20 | 50 | -5 | 1 | .
SMILES | TLR4-MyD88 BLA | UPR XBP1 act | UPR CHOP act | CHOP inhibitor | NOD2 RIPK2 PPI | TLR9-MyD88 block | UPR XBP1 confirm
CC(C)Cc1nnc(NC(=O)CCC(=O)N2CC(C)CC(C)C2)s1 (configuration not stated) | . | -4 | -4 | . | -3 | -5 | .
Cc1nc2cccc(C)n2c(=O)c1Cl | 4 | 38* | -2 | 12 | -6 | 6 | 4
CCOC(=O)c1ccc(NC(=O)c2ncn3c2C(=O)NC[C@@H]3C)cc1 | . | . | . | . | 0 | 9 | .
CCOc1ccc(/C=N/NC(=O)NC23CC4CC(CC(C4)C2)C3)cc1O | . | 7 | 2 | . | -1 | -3 | .
CCOC(=O)C1=C(C)N=c2s/c(=C3/C(=O)Nc4ccccc43)c(=O)n2C1c1ccc(C)cc1 (configuration not stated) | -12 | 118* | 2 | 47 | 15 | 9 | 69*
Cc1ccsc1C(=O)OCC(=O)Nc1cccc(S(=O)(=O)N2CCOCC2)c1 | -16 | -2 | 2 | 25 | -6 | 7 | .
COc1ccc(NC(=O)CSc2nc3ccc(Nc4nc(N5CCOCC5)nc(N5CCOCC5)n4)cc3s2)cc1 | . | 58* | 10 | . | 2 | -12 | 31*
CC(C)NC(=O)NC(=O)CSc1nnc(COc2ccccc2Cl)o1 | -11 | 1 | 1 | 48 | -7 | -33 | .
Cc1oc(C(N)=O)nc1-c1ccccc1 | . | -3 | 3 | 2 | -11 | 4 | .
O=C(NCCCn1ccnc1)c1nn2c(C(F)(F)F)cc(-c3ccc(Br)cc3)nc2c1Cl | -5 | 37* | 2 | 43 | 3 | -5 | 94*
CCOC(=O)c1c(C)[nH]c(C(=O)COc2ccc3ccc(=O)oc3c2)c1C | . | 41* | 0 | . | -7 | -6 | 3
COc1ccc(-c2c(Sc3ccccc3)c3cc(-c4ccc(OC)c(F)c4)ccc3n2C)cc1 | . | . | . | . | -8 | . | .
O=C(/C=C/c1ccc(O)c(O)c1)OC(Cc1ccc(O)c(O)c1)C(=O)O (configuration not stated) | . | 5 | 0 | . | -1 | -14 | .
CCOC(=O)C1=C(C)NC(C)=C(C(=O)OC)C1c1ccco1 (configuration not stated) | . | 3 | 3 | 2 | 1 | -1 | .
C/C(=N\NC(=O)C1(C)CC1(Br)Br)c1ccc(NC(=O)c2ccc(C)o2)cc1 (configuration not stated) | 0 | 2 | 4 | -20 | -2 | 1 | .
